The record followed here is ChEMBL document CHEMBL4673342, “Lipid-Lowering Activities of Cucurbitacins Isolated from Trichosanthes cucumeroides and Their Synthetic Derivatives” (2020).

Each structure is given as a SMILES string. The source made the active and inactive calls. No cut-off for these calls is given here.

The test system of the first assay is HepG2. As to the kind of experiment: Induction of […] uptake in human HepG2 cells at 5 uM by DIL probe based fluorescence assay.
Conditions: not given
It counts as functional, cell-based. The method in brief: (§1)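 HepG2 cells (passages 4–11) in DMEM/10% FBS were treated with DMSO or compound at 5 µM, then given DiI-labelled human plasma LDL (20 µg/mL) for 3 h at 37 °C in the dark. After ice-cold PBS/0.4% albumin rinses, cell-bound dye was extracted with isopropanol and fluorescence read at 520–578 nm. Uptake rate is relative to DMSO. Positive control nagilactone B at 5 µM; n = 3.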
As for `CCC(=O)O[C@H]1C[C@@H]2C(=CC[C@@H]3[C@@]2(C)C(=O)C[C@]2(C)[C@@H]([C@@](C)(O)C(=O)CCC(C)(C)OC(C)=O)[C@H](OC(=O)CC)C[C@@]32C)C(C)(C)C1=O`, the result was inactive.

On to `CC(=O)OC1C[C@@H]2C(=CC(=O)[C@@H]3[C@@]2(C)C(=O)C[C@]2(C)[C@@H]([C@@](C)(O)C(=O)CCC(C)(C)OC(C)=O)[C@H](OC(C)=O)C[C@@]32C)C(C)(C)C1O` (some centres not stated), for which the result was Active. With `CC(=O)O[C@@H]1C[C@@]2(C)[C@@H]3CC=C4[C@@H](CC(=O)[C@H](O)C4(C)C)[C@]3(C)C(=O)C[C@]2(C)[C@H]1[C@@](C)(O)C(=O)CCC(C)(C)OC(C)=O`, the outcome was inactive.

`CC(=O)OC(C)(C)/C=C/C(=O)[C@](C)(O)[C@H]1C(=O)C[C@@]2(C)[C@@H]3CC=C4[C@@H](C[C@H](O)C(=O)C4(C)C)[C@]3(C)C(=O)C[C@]12C`: the result was inactive. As to `CC1(C)C(=O)[C@@H](O)C[C@@H]2C1=CC[C@@H]1[C@@]2(C)C(=O)C[C@]2(C)[C@@H]([C@@](C)(O)C(=O)C[C@@H](O)C(C)(C)O)[C@H](O)C[C@@]12C`, the outcome was Active. As for `CC1(C)C(=O)[C@@H](O)C[C@@H]2C1=CC[C@@H]1[C@@]2(C)C(=O)C[C@]2(C)[C@@H]([C@@](C)(O)C(=O)C[C@H](O)C(C)(C)O)[C@H](O)C[C@@]12C`, the result was Active.

As to `CC(=O)O[C@@H]1C[C@@]2(C)[C@@H]3CC=C4[C@@H](CC(=O)[C@H](OC(C)=O)C4(C)C)[C@]3(C)C(=O)C[C@]2(C)[C@H]1[C@@](C)(O)C(=O)CCC(C)(C)OC(C)=O`, the result was inactive.

Turning to `CC(=O)O[C@H]1C[C@@H]2C(=CC[C@@H]3[C@@]2(C)C(=O)C[C@]2(C)[C@@H]([C@@](C)(O)C(=O)/C=C/C(C)(C)OC(C)=O)[C@H](OC(=O)O)C[C@@]32C)C(C)(C)C1=O`, the outcome was inactive.

Regarding `CC(=O)OC(C)(C)/C=C/C(=O)[C@](C)(O)[C@H]1[C@H](O)C[C@@]2(C)[C@@H]3CC=C4[C@@H](C[C@H](O)C(=O)C4(C)C)[C@]3(C)C(=O)C[C@]12C`, the outcome was Active. Consider `CC1(C)C(=O)[C@@H](O)C[C@@H]2C1=C[C@H](O)[C@@H]1[C@@]2(C)C(=O)C[C@]2(C)[C@@H](C=O)[C@H](O)C[C@@]12C`, for which the outcome was Active. Turning to `CC(=O)OC(C)(C)CCC(=O)[C@](C)(O)[C@H]1[C@H](O)C[C@@]2(C)[C@@H]3CC=C4[C@@H](C[C@H](OC(=O)CCC(=O)O)C(=O)C4(C)C)[C@]3(C)C(=O)C[C@]12C`, the outcome was inactive. On the same count and under the same terms, then `CC(=O)O[C@@H]1C[C@@]2(C)[C@@H]3CC=C4[C@@H](C[C@H](O)C(=O)C4(C)C)[C@]3(C)C(=O)C[C@]2(C)[C@H]1[C@@](C)(O)C(=O)/C=C/C(C)(C)OC(C)=O`, with “inactive”. Consider `CC(=O)OC(C)(C)CCC(=O)[C@](C)(O)[C@H]1[C@H](O)C[C@@]2(C)[C@@H]3CC=C(C(C)(C)C(=O)O)[C@@H](CC(=O)O)[C@]3(C)C(=O)C[C@]12C`, for which the result was Active. For `CO[C@H](CC(=O)[C@](C)(O)[C@H]1[C@H](O)C[C@@]2(C)[C@@H]3CC=C4[C@@H](C[C@H](O)C(=O)C4(C)C)[C@]3(C)C(=O)C[C@]12C)C(C)(C)O`, the result was Active. Turning to `CC(=O)OC(C)(C)/C=C/C(=O)[C@](C)(O)[C@H]1[C@H](O)C[C@@]2(C)[C@@H]3[C@@H](O)C=C4[C@@H](CC(=O)[C@H](O)C4(C)C)[C@]3(C)C(=O)C[C@]12C`, the outcome was Active.

Take `CC(=O)O[C@H]1C[C@@H]2C(=CC(=O)[C@@H]3[C@@]2(C)C(=O)C[C@]2(C)[C@@H]([C@@](C)(O)C(=O)/C=C/C(C)(C)OC(C)=O)[C@H](OC(=O)O)C[C@@]32C)C(C)(C)C1=O`: the result was Active.

In the next assay the test system is HepG2. As to the kind of experiment: Down regulation of PCSK9 protein expression in human HepG2 cells by Western blot analysis. The format is functional, cell-based. The conditions noted are these: dose 1-20 µM. The method in brief:
(§2)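 HepG2 cells were cultured 12 h, then held a further 24 h in medium with 2% LPDS. Cells were treated with compound across a concentration range, lysed with protease/phosphatase inhibitors, and 30 µg protein was run on 8% SDS-PAGE and blotted to PVDF. Membranes were blocked in 5% milk and probed overnight at 4 °C for LDLR or PCSK9. Mean ± SEM, n ≥ 5.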
A general note: Immunoblotting shows a protein as a band on a membrane.
`CC(=O)[C@H]1[C@H](O)C[C@@]2(C)[C@@H]3CC=C4[C@@H](CC(=O)[C@@H](O)C4(C)C)[C@]3(C)C(=O)C[C@]12C`: the Activity entry is “Dose-dependent effect”.

In the case of `CC(=O)OC(C)(C)/C=C/C(=O)[C@](C)(O)[C@H]1[C@H](O)C[C@@]2(C)[C@@H]3[C@@H](O)C=C4[C@@H](CC(=O)[C@@H](O)C4(C)C)[C@]3(C)C(=O)C[C@]12C`, the Activity entry was “Dose-dependent effect”.

The next assay has as its system HepG2. The experiment in a line: Upregulation of LDLR protein expression in human HepG2 cells by Western blot analysis. The following applies: dose 1-20 µM. It counts as functional, cell-based. The method in brief:
as §2
Consider `CC(=O)[C@H]1[C@H](O)C[C@@]2(C)[C@@H]3CC=C4[C@@H](CC(=O)[C@@H](O)C4(C)C)[C@]3(C)C(=O)C[C@]12C`, for which the Activity entry was “Dose-dependent effect”.

On to `CC(=O)OC(C)(C)/C=C/C(=O)[C@](C)(O)[C@H]1[C@H](O)C[C@@]2(C)[C@@H]3[C@@H](O)C=C4[C@@H](CC(=O)[C@@H](O)C4(C)C)[C@]3(C)C(=O)C[C@]12C`, for which the Activity result was “Dose-dependent effect”.

Test system in the next assay: not listed separately
The experiment in a line: Induction of […] uptake in human HepG2 cells assessed as fold change at 5 uM by DIL probe based fluorescence assay.
Conditions: not given
It counts as functional. The method in brief: as §1
On to `CC(=O)[C@H]1[C@H](O)C[C@@]2(C)[C@@H]3CC=C4[C@@H](CC(=O)[C@@H](O)C4(C)C)[C@]3(C)C(=O)C[C@]12C`, for which the “fold change (FC)” value is reported as 2.53. Consider `CC(C)c1oc(=O)cc2c1[C@@H](O)[C@H]1OC(=O)[C@@]3(C)C[C@@H](O)[C@@H](O)[C@@]2(C)C13` (some centres not stated), for which the “fold change (FC)” value came out at 2.07.
